Assay results taken from ChEMBL document CHEMBL2010740, “Synthesis and evaluation of 2-amido-3-carboxamide thiophene CB₂ receptor agonists for pain management” (Bioorg Med Chem Lett, 2012).
pIC50, pKi: −log10 of the molar value.

What was measured:
Cannabinoid receptor 2 [1] = biological target: T1, Cannabinoid receptor 2 (Homo sapiens, UniProt P34972); assay: Displacement of [3H]CP-55940 from human recombinant CB2 receptor expressed in HEK293 cells after 90 mins; assay type: cell-based
Method in brief: (§1)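 Competitive binding: [³H]CP-55,940 displaced from membranes of HEK 293 cells stably transfected with human or rat CB₂, or CHO cells stably transfected with human or rat CB₁. Reported as pKi. Determinations >2 (duplicate of duplicate).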

Cannabinoid receptor 2 [2] = biological target: T2, Cannabinoid receptor 2 (Rattus norvegicus, UniProt Q9QZN9); assay: Displacement of [3H]CP-55940 from rat recombinant CB2 receptor expressed in HEK293 cells after 90 mins; assay type: cell-based; method in brief: as §1
T2 sequence (Q9QZN9 whole entry): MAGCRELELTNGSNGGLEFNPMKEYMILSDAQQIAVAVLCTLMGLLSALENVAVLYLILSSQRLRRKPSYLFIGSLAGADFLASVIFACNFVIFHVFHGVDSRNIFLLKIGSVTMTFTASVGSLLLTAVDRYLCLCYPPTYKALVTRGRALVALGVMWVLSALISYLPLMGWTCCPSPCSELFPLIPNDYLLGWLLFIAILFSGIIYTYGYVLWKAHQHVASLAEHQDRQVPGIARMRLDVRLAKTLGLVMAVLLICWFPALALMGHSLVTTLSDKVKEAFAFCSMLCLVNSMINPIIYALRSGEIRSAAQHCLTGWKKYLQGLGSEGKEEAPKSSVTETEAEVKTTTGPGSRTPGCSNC

Cannabinoid receptor 1 [3] = biological target: Cannabinoid receptor 1 (Homo sapiens, UniProt P21554); assay: Displacement of [3H]CP-55940 from human recombinant CB1 receptor expressed in CHO cells after 90 mins; assay type: cell-based; method in brief: as §1
Rattus norvegicus = assay: Neurotoxicity in rat assessed as decrease in spontaneous locomotory activity at 1 umol/kg, ip after 30 mins; assay type: toxicity, organism-based; design: scale not given: the % may be the effect or the level left; conditions: in vivo, 0.5 h
Method in brief: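 Given intraperitoneally 30 min before testing; horizontal locomotor activity was recorded and compared across doses.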

[4] = Plasma protein binding in human; assay type: ADME, cell-free; conditions: read-out: PPB (converted)
[5] = Plasma protein binding in rat; assay type: ADME, cell-free; conditions: read-out: PPB (converted)
Cannabinoid receptor 2 [6] = biological target: T1, Cannabinoid receptor 2; assay: Agonist activity at human recombinant CB2 receptor expressed in HEK293 cells co-expressing chimeric Gaq/o protein by FLIPR assay; assay type: functional, cell-based
Method in brief: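 FLIPR functional assay in HEK 293 cells stably co-expressing chimeric Gαq/o protein and the CB receptor. Net peak evoked response was compared with the peak response to CP-55,940.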

Cannabinoid receptor 1 [7] = biological target: Cannabinoid receptor 1 (Rattus norvegicus, UniProt P20272); assay: Displacement of [3H]CP-55940 from rat recombinant CB1 receptor expressed in CHO cells after 90 mins; assay type: cell-based; method in brief: as §1
Cannabinoid receptor 2 [8] = biological target: T1, Cannabinoid receptor 2; assay: Agonist activity at human recombinant CB2 receptor expressed in HEK293 cells assessed as inhibition of forskolin-induced cAMP production after 20 mins by ELISA; assay type: functional, cell-based
Method in brief: (§2)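 cAMP assay in HEK 293 cells stably expressing the relevant CB receptor, with a fixed concentration of forskolin. cAMP was quantified by ELISA. Activation is given as percent of the CP-55,940 control response.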

Cannabinoid receptor 2 [9] = biological target: T2, Cannabinoid receptor 2; assay: Agonist activity at rat recombinant CB2 receptor expressed in HEK293 cells assessed as inhibition of forskolin-induced cAMP production after 20 mins by ELISA; assay type: functional, cell-based; method in brief: as §2

T1 sequence (P34972 whole entry): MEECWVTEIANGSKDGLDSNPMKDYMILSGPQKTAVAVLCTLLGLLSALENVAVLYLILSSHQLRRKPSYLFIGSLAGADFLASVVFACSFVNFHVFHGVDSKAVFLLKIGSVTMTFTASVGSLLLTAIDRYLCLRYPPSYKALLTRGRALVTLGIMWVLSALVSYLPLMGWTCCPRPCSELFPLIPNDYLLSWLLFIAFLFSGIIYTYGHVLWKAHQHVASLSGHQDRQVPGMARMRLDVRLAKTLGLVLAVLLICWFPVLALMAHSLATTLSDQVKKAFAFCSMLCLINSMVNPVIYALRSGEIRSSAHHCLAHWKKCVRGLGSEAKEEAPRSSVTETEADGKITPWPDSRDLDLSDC
Cannabinoid receptor 1 (Homo sapiens, UniProt P21554), sequence (P21554 whole entry): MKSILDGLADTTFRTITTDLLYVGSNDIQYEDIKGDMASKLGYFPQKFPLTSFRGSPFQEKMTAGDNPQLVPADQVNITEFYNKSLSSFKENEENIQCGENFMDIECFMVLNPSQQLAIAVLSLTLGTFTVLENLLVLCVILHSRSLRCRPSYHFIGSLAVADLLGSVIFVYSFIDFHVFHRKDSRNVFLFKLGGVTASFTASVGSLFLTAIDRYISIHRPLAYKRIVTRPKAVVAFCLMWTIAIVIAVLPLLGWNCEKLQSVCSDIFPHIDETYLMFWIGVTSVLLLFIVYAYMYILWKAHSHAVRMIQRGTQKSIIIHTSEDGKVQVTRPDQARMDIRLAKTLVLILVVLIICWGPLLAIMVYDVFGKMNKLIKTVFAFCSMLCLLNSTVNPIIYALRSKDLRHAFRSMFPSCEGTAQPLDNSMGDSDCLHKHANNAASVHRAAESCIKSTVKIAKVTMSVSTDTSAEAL
Cannabinoid receptor 1 (Rattus norvegicus, UniProt P20272), sequence (P20272 whole entry): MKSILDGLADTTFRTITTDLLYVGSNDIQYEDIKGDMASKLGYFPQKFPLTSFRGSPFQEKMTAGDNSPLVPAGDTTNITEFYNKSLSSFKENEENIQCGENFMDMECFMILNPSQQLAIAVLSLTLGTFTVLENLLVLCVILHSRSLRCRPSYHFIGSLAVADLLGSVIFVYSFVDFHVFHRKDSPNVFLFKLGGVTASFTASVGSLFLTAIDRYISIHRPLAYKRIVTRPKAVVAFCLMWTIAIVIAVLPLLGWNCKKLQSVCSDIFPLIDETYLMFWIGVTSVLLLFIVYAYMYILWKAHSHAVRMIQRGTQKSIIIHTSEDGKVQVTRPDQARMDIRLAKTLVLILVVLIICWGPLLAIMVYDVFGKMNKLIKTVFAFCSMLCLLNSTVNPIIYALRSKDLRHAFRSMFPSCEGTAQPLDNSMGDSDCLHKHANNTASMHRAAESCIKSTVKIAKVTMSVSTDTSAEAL

Compound	pKi (Cannabinoid receptor 2 [1])	pKi (Cannabinoid receptor 2 [2])	pKi (Cannabinoid receptor 1 [3])	other results
CCNC(=O)c1c(NC(=O)C23CC4CC(CC2C4)C3)sc2c1CCOC2	6.67	6.53	< 5.00	
O=C(CCCN1CCC(O)(c2ccc(Cl)cc2)CC1)c1ccc(F)cc1 [HALOPERIDOL]				Activity (Rattus norvegicus): 68%
CCCNC(=O)c1c(NC(=O)c2c(F)cccc2C(F)(F)F)sc2c1CCOC2	6.98	6.48	< 5.00	
CCCNC(=O)c1c(NC(=O)C23CC4CC(CC2C4)C3)sc2c1CCNC2	< 6.00			fraction unbound [4]: < 0.01; fraction unbound [5]: < 0.01
CCCNC(=O)c1c(NC(=O)C23CC4CC(CC2C4)C3)sc2c1CCN(C)C2	7.04	8.23	< 5.00	pIC50 (Cannabinoid receptor 2 [6]): < 5.00
CCCNC(=O)c1c(NC(=O)C2C(C)(C)C2(C)C)sc2c1CCOC2	7.04	8.36	< 5.00	pKi (Cannabinoid receptor 1 [7]): 6.72; pIC50 (Cannabinoid receptor 2 [6]): 7.28; pIC50 (Cannabinoid receptor 2 [8]): 9.00; pIC50 (Cannabinoid receptor 2 [9]): < 5.00
CCCNC(=O)c1c(NC(=O)C2CC3CCC2C3)sc2c1CCOC2 (centres undefined)	6.98	6.57	< 5.00	
